Here are results for 1 compound from ChEMBL document CHEMBL4014347, “Targeting Mycolic Acid Transport by Indole-2-carboxamides for the Treatment of Mycobacterium abscessus Infections” (J Med Chem, 2017).

Values after ≈ are worked out from the molar mass of the structure shown.

The test system of series [1] is Mycobacterium tuberculosis. Put plainly: Antibacterial activity against Mycobacterium tuberculosis by AlamarBlue assay. The class given is functional. (In general: Alamar Blue is a resazurin reagent that responds to reducing activity.)
For series [2], the system named is Mycobacteroides abscessus. Put plainly: Antibacterial activity against CF patient derived Mycobacterium abscessus subsp. massiliense isolate 100 smooth variant after 3 to 5 days by two fold serial dilution method. The class given is functional. The method, boiled down:
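Broth microdilution in cation-adjusted Mueller−Hinton broth per CLSI; inoculum 5 × 10^6 CFU/mL of exponential-phase bacteria; two-fold serial dilutions, solvent-only wells as control; 30 °C for 3−5 days; MIC read visually and confirmed by absorbance at 560 nm; triplicate on three independent occasions.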

For a further series, the target named is CYP3A4 (Homo sapiens, UniProt P08684). Put plainly: Inhibition of CYP3A4 in human liver microsomes preincubated for 5 mins followed by NADPH addition at 10 uM measured after 5 mins by LC-MS/MS analysis relative to control. The class given is ADME. On the technique in general: Liver microsomes are vesicles of endoplasmic reticulum, rich in cytochrome P450 enzymes.
Sequence of CYP3A4 (P08684 whole entry): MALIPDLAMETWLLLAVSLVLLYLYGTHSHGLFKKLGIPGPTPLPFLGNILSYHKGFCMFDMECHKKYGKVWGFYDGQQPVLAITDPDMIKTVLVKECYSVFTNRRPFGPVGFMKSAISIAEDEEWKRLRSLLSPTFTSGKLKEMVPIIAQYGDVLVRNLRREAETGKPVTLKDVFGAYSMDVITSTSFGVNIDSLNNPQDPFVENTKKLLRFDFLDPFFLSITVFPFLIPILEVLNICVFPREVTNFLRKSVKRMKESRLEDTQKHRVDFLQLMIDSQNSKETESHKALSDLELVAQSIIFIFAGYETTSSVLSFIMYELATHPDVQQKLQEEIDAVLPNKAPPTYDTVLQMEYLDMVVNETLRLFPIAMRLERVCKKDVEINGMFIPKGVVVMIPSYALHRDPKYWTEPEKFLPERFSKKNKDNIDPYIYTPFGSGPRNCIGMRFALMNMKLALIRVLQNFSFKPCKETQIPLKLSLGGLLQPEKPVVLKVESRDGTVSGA

By MIC is commonly meant the lowest concentration that inhibits growth of the organism. Lower therefore signals greater potency. By inhibition is commonly meant the percentage by which the read-out fell short of the control. Low readings indicate little suppression, high ones strong suppression. `O=C(NC1CCCCCC1)c1cc2c(Cl)cc(Cl)cc2[nH]1`: in series [1], the “MIC=<90” value was 0.0039 µg/mL (≈ 0.012 µM). In series [2], this compound yielded an MIC of 0.125 µg/mL (≈ 0.384 µM). In addition, the inhibition at 5 min, 10 µM against CYP3A4 turned out to be 1%.
